Results on five molecules are retold here after ChEMBL document CHEMBL5335826, “Biochemical and Structural Studies of the Carminomycin 4-O-Methyltransferase DnrK” (J Nat Prod, 2024).

Activity calls are given as the source filed them. No cut-off for these calls is given here.

The subject of the assay is Ambystoma mexicanum. As to the kind of experiment: Inhibition of Ambystoma mexicanum tail regeneration at 10 uM. Type of assay: functional. In a few lines:
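Stage 42 Ambystoma mexicanum embryos were manually hatched and anesthetized with benzocaine, then given 2 mm tail amputations. They were reared at 18–19 °C in artificial pond water containing test agent in DMSO (0.1% final DMSO), with solutions changed at 3 and 5 dpa. Regeneration was imaged at 0, 3, 5 and 7 dpa, ending at 7 dpa. DMSO vehicle was the negative control and geldanamycin the positive control.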

Take `COc1cccc2c1C(=O)c1c(cc3c(c1O)[C@@H](O[C@@H]1O[C@@H](C)[C@H](O)[C@@H](O)[C@H]1OC)[C@H](OC)[C@](C)(O)C3=O)C2=O`: the “tail regeneration inhibition (active/not active)” value is “inactive”.
As to `COc1cc(O)c2c(c1)C(=O)c1cc3c(c(O)c1C2=O)[C@@H](O[C@@H]1O[C@@H](C)[C@H](OC)[C@@H](O)[C@H]1OC)[C@H](OC)[C@](C)(O)C3=O`, the “tail regeneration inhibition (active/not active)” value is “Active”.
Under `COc1cccc2c1C(=O)c1c(O)c3c(c(O)c1C2=O)C[C@@](O)(C(C)=O)C[C@@H]3O[C@H]1C[C@H](N)[C@H](O)[C@H](C)O1` stands “inactive”; under `CO[C@H]1[C@H](O[C@@H]2c3c(cc4c(c3O)C(=O)c3c(O)cccc3C4=O)C(=O)[C@@](C)(O)[C@H]2OC)O[C@@H](C)[C@H](O)[C@H]1O`, “inactive”; under `CC(=O)[C@]1(O)Cc2c(O)c3c(c(O)c2[C@@H](O[C@H]2C[C@H](N)[C@H](O)[C@H](C)O2)C1)C(=O)c1c(O)cccc1C3=O`, “inactive”.
